# In all, about 190,000 compounds went through this assay and about 590 (0.31%) were called active.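 How the source made its calls: active means nuclear translocation activity above 50% at 5 µM, with a well cell count of 50 or more; inconclusive means wells under 50 cells across six images, flagged as toxic; inactive means the rest.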 The sample as a whole holds a higher share of actives than the screen did.
# Assay: beta-catenin nuclear localization change in HeLa – imaging, HeLa cells, immunofluorescence, high-content, primary screen (AID 1665);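 on nuclear translocation activity: per-cell ratio of nuclear to cytoplasmic median beta-catenin stain intensity; plate controls were DMSO negative control for no effect and GSK-3 inhibitor IX positive control for full effect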
# Details: at 5 µM; cell count: HeLa beta-catenin nuclear translocation, measured here: cell count, cytotoxicity flag; nuclear translocation activity: stronger effect = higher value
# In short: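 Test system: human HeLa cells, native beta-catenin. Compound dosing: 5 µM primary single dose, 0.1% DMSO, 0.02–20 µM confirmation series. Incubation: compound exposure 24 h at 37°C. Detection: beta-catenin immunostaining with DAPI counterstain, 20x imaging, 6 fields/well. Read-out basis: Nuclear/cytoplasmic beta-catenin signal ratio, % activation.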
SMILES,cell count [cells],nuclear translocation activity
COc1cc2c(cc1OC)C(/C=C/c1ccco1)=NCC2,1310,2% (inactive)
COC(=O)c1sc(SC)c(S(=O)(=O)C(C)C)c1N/N=C(\C#N)S(=O)(=O)c1ccccn1,1240,-2.6% (inactive)
Cc1cc(=O)oc2cc(OCCC[n+]3ccccc3)ccc12,1370,-1% (inactive)
Cc1cc(C)n(-c2nc(C(F)(F)F)nc3ccccc23)n1,998,0% (inactive)
C=CCOC(=O)C1=C(C)NC(SCC(=O)OCC)=C(C#N)C1c1ccc(C)cc1 (stereo not given),1350,0.1% (inactive)
O=C(Nc1cccnc1Oc1ncnc2cc(Cl)ccc12)c1ccc(F)cc1,1330,-0.5% (inactive)
COC(=O)c1cc(NC(=O)c2ccco2)ccc1N1CCOCC1,1200,-0.7% (inactive)
Nc1nnn(CC(=O)N/N=C/c2ccc(O)cc2)n1,1300,-1.2% (inactive)
Cc1ccc2c(C)c(C(=O)N3CCC(N4CCC(C(=O)NC5CC5)CC4)CC3)oc2c1,1360,1.4% (inactive)
COc1ccc(CCN2C(=O)N(c3ccc(OC)cc3)C(=O)C2CC(=O)Nc2ccc(OC)cc2)cc1 (stereo not given),1360,-0.8% (inactive)
O=C(N/N=C/c1cccc2cccnc12)[C@H]1C[C@@H]1c1ccccc1,1300,2.9% (inactive)
Cc1ccc(C(=O)Nc2nc(N)n(-c3ccccc3)n2)cc1,1180,-1.1% (inactive)
Cc1c(C(=O)N(Cc2ccccc2)Cc2cccnc2)cnn1-c1ccc(F)cc1,1030,0.4% (inactive)
CN(C)/C=C(/C(=O)c1ccc(Cl)c(Cl)c1)c1nnnn1-c1ccccc1,1260,0% (inactive)
Cc1ccc(/C=N/NC(=S)Nc2cccc(S(=O)(=O)N(C)C)c2)o1,1210,2.8% (inactive)
O=C(Nc1nnc(Cc2ccc(Cl)cc2)s1)c1ccncc1,1270,1% (inactive)
Cc1cc(=O)[nH]c(N/N=C/c2ccc3c(c2)OCCO3)n1,1320,-0.5% (inactive)
Brc1ccc(-c2nn[nH]n2)cc1,1320,0.9% (inactive)
Cc1cc(=O)oc2cc(OCC3CC(c4ccccc4Cl)=NO3)ccc12 (stereo not given),228,168% (active)
Cc1ccc(C(=O)NNC(=O)c2cc3cc4ccccc4nc3s2)cc1,719,80.3% (active)
COCCCn1c(-c2cccs2)nc2nc3ccccc3nc21,1370,-0.5% (inactive)
CCN(CC)CCCN=Cc1c(O)n(-c2ccc(C)cc2)c(=O)c2ccccc12,1350,-0.1% (inactive)

SMILES,cell count [cells],nuclear translocation activity
COCCNC(=S)N1CCN(C)CC1,1380,-0.3% (inactive)
Nc1nonc1-c1nc2ccccc2n1CCC(=O)O,899,-2% (inactive)
Cc1cc(C)cc(OCC(=O)O/N=C(\N)Cc2ccc([N+](=O)[O-])cc2)c1,1030,-2.4% (inactive)
O=C(NCCN1CCN(Cc2ccccc2)CC1)c1cc2c(=O)[nH]c3ccccc3c2s1,1180,-3.9% (inactive)
CCOC(=O)CSC1=C(C#N)C(c2sccc2C)CC(=O)N1 (stereo not given),658,69% (active)
COc1ccc(C(=O)NN(C)c2nc(-c3ccccc3)cc(C)c2S(C)(=O)=O)cc1,1220,-2.1% (inactive)
CCCC(=O)Nc1ccc2c(c1)nc(CCNC(=O)c1ccco1)n2C,1400,-1.3% (inactive)
CCOc1ccccc1NC(=O)CCc1ccc(C)o1,1160,-2% (inactive)
Cc1ccc(NC(=O)/C(=C\c2ccccc2)NC(=O)c2ccco2)cc1,1370,0.2% (inactive)
CN(NC(=O)c1ccccc1)c1nc2ccccc2nc1C(F)(F)F,965,6.3% (inactive)
COc1ccc(NC(=O)c2cn(-c3ccccc3)nc2SC)cc1,1240,0.1% (inactive)
Cc1[nH]n(-c2ccccc2)c(=O)c1N=Nc1ccccc1C(=O)N1CCCCC1,1360,0.5% (inactive)
O=C(NNC(=S)Nc1ccc(F)cc1)[C@H]1C[C@@H]1c1ccccc1,1360,-0.2% (inactive)
COc1ccc(-c2cc(C(=O)NCc3ccco3)no2)cc1OC,1220,-1.7% (inactive)
Nc1nc(SC23CC4CC(CC(C4)C2)C3)ns1,1340,0.7% (inactive)
Nc1c(N(CCO)C(=O)C2CCCCC2)c(=O)[nH]c(=O)n1Cc1ccccc1,1350,0.2% (inactive)
CCCNc1c(N)c(=O)c1=O,1380,-0.4% (inactive)
CCOC(=O)Cc1cc(=O)[nH]c(/N=C(\N)Nc2ccc(OC)cc2)n1,1300,-0.7% (inactive)
Cc1cccc(N=C2NC(=O)/C(=C/c3cn(C)c4ccccc34)S2)c1,1040,0.7% (inactive)
Cc1ccc(-c2nc3ccccc3[nH]c2=O)cc1,1310,2.5% (inactive)
Nc1nonc1-c1nc2ccccc2n1Cc1ccc(F)cc1,778,-0.5% (inactive)
COc1ccc(C(=O)CN2C(=O)NC(C)(c3ccc(C)cc3)C2=O)cc1OC (stereo not given),931,-3.5% (inactive)

SMILES,cell count [cells],nuclear translocation activity
CN(NC(=O)c1ccccc1F)c1nc(C(F)(F)F)nc2ccccc12,103,155% (active)
Cc1cc(C)nc(SCc2cn3c(C)cc(C)nc3n2)n1,1340,-0.4% (inactive)
CC(=O)NC(=S)Nc1ccc(NC(=S)NC(=O)c2ccc([N+](=O)[O-])cc2)cc1,1350,-0.9% (inactive)
CCc1ccccc1NC(=O)CSc1nnc(CCNC(=O)OC(C)(C)C)o1,1310,1% (inactive)
Cc1c(C(=O)N/N=C/c2ccccc2)[nH]c2c([N+](=O)[O-])cccc12,474,69.8% (active)
COC(=O)c1ccc(S(=O)(=O)NCc2ccccc2)n1C,1270,0.3% (inactive)
Cc1cc(C(=O)NNS(=O)(=O)c2ccccc2C(F)(F)F)nn1C(C)(C)C,1120,-2.9% (inactive)
CSc1nc(N(C)NC(=O)c2cccc(C)c2)c2ccccc2n1,751,97.3% (active)
Cc1ccc(F)cc1NC(=O)N1CCCN(c2ccc(C(F)(F)F)cn2)CC1,1280,-1% (inactive)
O=C(O)C(NS(=O)(=O)c1cccc2nsnc12)c1ccccc1 (stereo not given),1330,-1% (inactive)
COc1cc(OC)cc(/C(N)=N/O)c1,1310,0.5% (inactive)
Cc1ccccc1N1CCN(CCCOc2ccc3c(C)cc(=O)oc3c2)CC1,1030,1.9% (inactive)
O=C(N/N=C/c1ccc([N+](=O)[O-])cc1)c1c[nH]c2ccccc12,1150,-1.5% (inactive)
Cc1nc(-c2nnc(SCC(=O)Nc3cc(C(F)(F)F)cc(C(F)(F)F)c3)n2C)cs1,1370,-0.7% (inactive)
COc1ccc(CNC(=O)C(Cc2ccccc2)n2cccc2)cc1 (stereo not given),1270,-0.6% (inactive)
CCNC(=O)CCc1nc(-c2ccc(C)cc2)no1,1360,-0.5% (inactive)
C=CC1C(OC2OC(CO)C(O)C(O)C2O)OC=C(C(=O)OC)C1CC1CC(=O)CC(CC(=O)CCc2ccc(O)cc2)O1 (stereo not given),387,79.8% (active)
COc1ccc(C(=O)n2nc(-c3ccc(C)cc3)nc2N)cc1OC,579,100% (active)
CCCC(=O)n1nc(-c2ccccc2)nc1N,1050,0% (inactive)
CCOc1ccc(/C(O)=C2\C(=O)C(=O)N(c3ccc(OC)cc3)C2c2ccccc2[N+](=O)[O-])cc1 (stereo not given),1260,-0.5% (inactive)
CC(CNS(=O)(=O)c1ccc(Br)cc1)CN(C)C (stereo not given),1320,0.2% (inactive)
COc1ccc(C)c(Cn2c(-c3nonc3N)nc3ccccc32)c1,720,101% (active)

SMILES,cell count [cells],nuclear translocation activity
Cc1ccc(S(=O)(=O)NC(=O)N2CCCC(C)(C)C2)cc1,1150,0.1% (inactive)
CC(C)n1c(=S)[nH]c2cc(C(F)(F)F)ccc21,1090,-0.8% (inactive)
Cc1ccc(S(=O)(=O)C2(S(=O)(=O)c3ccc(C)cc3)CCCC2)cc1,297,67.3% (active)
Oc1c(C=Nc2cccc3nsnc23)ccc2ccccc12,317,154% (active)
O=[N+]([O-])c1ccc(N=Cc2c(O)ccc3ccccc23)cc1,1330,0.8% (inactive)
COc1ccc(-n2nnnc2-c2nc3ccccc3s2)cc1,953,0.1% (inactive)
CN(c1ccccc1)S(=O)(=O)c1ccc(Cl)c(C(=O)OCC(=O)NCc2ccco2)c1,1260,-0.2% (inactive)
CCOc1cccc(-c2nnc3sc(COc4ccc(OC)cc4)nn23)c1,1020,-0.9% (inactive)
CSc1ccc(NC(=O)/C=C/C(=O)O)cc1,1010,2.1% (inactive)
O=C(NN1C(=O)C2CCCCC2C1=O)c1ccco1 (stereo not given),1260,0.6% (inactive)
COc1ccc(NC2=CC(=S)NC(C)(C)C2)cc1,1130,-1.8% (inactive)
Cc1ccc(/C=N/NC(=O)CSc2ccccn2)o1,1300,0.7% (inactive)
COc1ccc(S(=O)(=O)N(CC(=O)N/N=C/c2ccccc2C(=O)O)c2ccccc2OC)cc1,1300,-0.3% (inactive)
COC(=O)c1cn(C(=O)c2ccc(Cl)cc2)c2ccccc12,1100,-1.4% (inactive)
CCCc1nnc(NC(=O)c2cc(OC)cc(OC)c2)s1,878,-2.3% (inactive)
COc1ccc(C(CC(=O)N2CCN(c3ccccc3)CC2)c2c(O)cc(OC)cc2OC)cc1 (stereo not given),1050,0.9% (inactive)
COc1ccc(OCC(=O)NNC(=O)c2cccc(C)c2)cc1,1060,-0.2% (inactive)
Cc1cc(-c2n[nH]c(=S)n2/N=C/c2ccco2)n[nH]1,1280,-0.9% (inactive)
COc1ccc(Cc2nnc(NC(=O)c3cc(OC)c(OC)c(OC)c3)s2)cc1OC,371,53.4% (active)
